The values below come from ChEMBL document CHEMBL1143062, “Identification of natural-product-derived inhibitors of 5-lipoxygenase activity by ligand-based virtual screening” (J Med Chem, 2007).

Assay [1] concerns the target T1, Polyunsaturated fatty acid 5-lipoxygenase (Homo sapiens) (UniProt P09917).
T1 sequence (whole entry): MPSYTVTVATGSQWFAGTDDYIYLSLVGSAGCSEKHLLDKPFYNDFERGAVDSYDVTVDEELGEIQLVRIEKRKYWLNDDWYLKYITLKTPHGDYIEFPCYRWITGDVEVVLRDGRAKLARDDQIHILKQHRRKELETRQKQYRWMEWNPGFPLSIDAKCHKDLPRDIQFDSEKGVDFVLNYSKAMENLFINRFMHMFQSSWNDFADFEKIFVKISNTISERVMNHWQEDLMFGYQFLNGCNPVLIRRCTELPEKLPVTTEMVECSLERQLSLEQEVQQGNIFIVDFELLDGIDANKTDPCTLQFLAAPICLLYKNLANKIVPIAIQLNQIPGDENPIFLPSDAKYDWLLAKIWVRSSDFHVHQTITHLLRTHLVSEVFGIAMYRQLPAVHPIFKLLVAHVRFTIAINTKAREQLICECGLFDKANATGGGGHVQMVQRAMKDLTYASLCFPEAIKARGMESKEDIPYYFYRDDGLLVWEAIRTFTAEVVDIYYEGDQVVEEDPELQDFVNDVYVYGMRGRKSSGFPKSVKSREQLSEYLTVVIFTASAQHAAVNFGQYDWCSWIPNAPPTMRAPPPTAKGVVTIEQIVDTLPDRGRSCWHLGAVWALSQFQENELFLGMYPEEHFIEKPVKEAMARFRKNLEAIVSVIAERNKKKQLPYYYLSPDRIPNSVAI
The assay is described as follows: Inhibition of partially purified human 5-LO expressed in Escherichia coli assessed as remaining 5-LO activity at 10 uM; values are per cent of control.

Assay [2] addresses T2, Polyunsaturated fatty acid 5-lipoxygenase (Homo sapiens, UniProt P09917).
T2 sequence (P09917 whole entry): T1 sequence (whole entry)
The assay is described as follows: Inhibition of partially purified human 5-LO expressed in Escherichia coli. Put shortly:
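Recombinant 5-LO from E. coli MV1190 (pT3-5LO, expressed at 27 °C), partially purified by ammonium sulfate precipitation and ATP-agarose chromatography of the S100 fraction. 0.5 µg protein in PBS pH 7.4 with 1 mM EDTA and 1 mM ATP, compound 5-10 min at 4 °C. Started with 2 mM CaCl2 and 20 µM arachidonic acid, 10 min at 37 °C, methanol stop. HPLC product analysis as remaining activity; n ≥ 3, mean ± SEM.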

Assay [3] deals with T1, Polyunsaturated fatty acid 5-lipoxygenase (Homo sapiens). The assay is described as follows: Inhibition of partially purified human 5-LO expressed in Escherichia coli assessed as remaining 5-LO activity at 1 uM; values are per cent of control.
In assay [4] the target is T2, Polyunsaturated fatty acid 5-lipoxygenase. Description: Inhibition of 5-LO activity in ionophore A23187 and arachidonic-stimulated human intact PMNL. The format is functional. Put shortly: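 Freshly isolated human PMNL from healthy-donor leukocyte concentrates (dextran sedimentation, Nycoprep, hypotonic erythrocyte lysis), 5 × 10^6 cells/mL in PBS pH 7.4 with 1 mg/mL glucose and 1 mM CaCl2. 5-LO products analysed by HPLC; n ≥ 3, mean ± SEM.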

In the case of `COc1cc(C)c2c(c1C)CC(C(C)C(=O)NC(C)(C)C)CC2` (stereo unspecified), the residual activity in assay [1] was 42%; in assay [3], 55%. Further, the results for the IC50 in assay [2] and in assay [4] were 4 µM and more than 10 µM, respectively.

For the compound `Cc1nnsc1C(=O)Nc1nc2c(s1)CC1(C)CCC3C(C)C(=O)OC3C1C2C` (stereo unspecified), the residual activity came out at 88% in assay [1] and 87% in assay [3]. The results for the IC50 in assay [2] and in assay [4] were more than 10 µM and 10 µM, respectively.

For `COc1ccc(C(=O)Nc2nc3c(s2)CC2(C)CCC4C(C)C(=O)OC4C2C3C)cc1` (stereo unspecified), the figures for the residual activity in assay [1] and in assay [3] were 78% and 57%, respectively. Besides, the IC50 in assay [2] was more than 10 µM; in assay [4] it was 6 µM.

In the case of `COc1cc(C)c2c(c1C)CC(C(C)C(=O)NCc1cccs1)CC2` (stereo unspecified), the residual activity in assay [1] and in assay [3] was 64% in each case. Further, the IC50 was more than 10 µM in assay [2] and 8 µM in assay [4].

`CCCOc1cc(C)c2c(c1C)CC(C(C)C(=O)Nc1ncc(C)s1)CC2` (stereo unspecified): the IC50 in assay [2] was 0.8 µM; in assay [4] it was 1 µM.

With `COc1ccccc1CC(=O)Nc1nc2c(s1)CC1(C)CCC3C(C)C(=O)OC3C1C2C` (stereo unspecified), the residual activity in assay [1] was determined as 86%; in assay [3], 87%. In addition, the IC50 in assay [2] is more than 10 µM; in assay [4] it was 4 µM.

For the compound `CC1C(=O)OC2C1CCC1(C)Cc3sc(NC(=O)Nc4ccc(F)cc4F)nc3C(C)C21` (stereo unspecified), the values for the residual activity in assay [1] and in assay [3] were 52% and 46%, respectively. Moreover, the IC50 in assay [2] amounted to 0.6 µM; in assay [4], 7 µM.

As for `CCCOc1cc(C)c2c(c1C)CC(C(C)C(=O)Nc1nccs1)CC2` (stereo unspecified), the residual activity in assay [1] stood at 36%; in assay [3] it was 50%. Also, the results for the IC50 in assay [2] and in assay [4] were 1 µM and 0.8 µM, respectively.

As for `CC1C(=O)OC2C1CCC1(C)Cc3sc(NC(=O)C4CCCC4)nc3C(C)C21` (stereo unspecified), the residual activity in assay [1] was 52%; in assay [3], 66%. Further, the IC50 in assay [2] turned out to be 10 µM; in assay [4] it was 8 µM.

For `COc1cc(C(=O)Nc2nc3c(s2)C[C@]2(C)CC[C@@H]4[C@H](OC(=O)[C@H]4C)[C@H]2[C@@H]3C)cc(OC)c1OC`, the residual activity stood at 60% in assay [1] and 65% in assay [3]. The IC50 is more than 10 µM in assay [2] and 0.9 µM in assay [4].

For the compound `CSc1cccc(NC(=O)Nc2nc3c(s2)CC2(C)CCC4C(C)C(=O)OC4C2C3C)c1` (stereo unspecified), the values for the residual activity in assay [1] and in assay [3] were 67% and 55%, respectively. In addition, the IC50 in assay [2] is 1 µM; in assay [4], 4 µM.

With `COc1cc(C)c2c(c1C)CC(C(C)C(=O)Nc1nccs1)CC2` (stereo unspecified), the residual activity in assay [1] amounted to 56%; in assay [3], 73%.

Consider `CC1C(=O)OC2C1CCC1(C)Cc3sc(NC(=O)NCc4ccccc4)nc3C(C)C21` (stereo unspecified), for which the results for the residual activity in assay [1] and in assay [3] were 54% and 78%, respectively. For the same compound, the results for the concentration for half-maximal inhibition (IC50) in assay [2] and in assay [4] were more than 10 µM and 3 µM, respectively.

Consider `Cc1cc(OCCN(C)C)c(C)c2c1CCC(C(C)C(=O)Nc1ccccn1)C2` (stereo unspecified), for which the residual activity in assay [1] came out at 73%; in assay [3], 56%.

Regarding `COc1cc(C)c2c(c1C)CC(C(C)C(=O)Nc1ccccn1)CC2` (stereo unspecified), the residual activity turned out to be 42% in assay [1] and 54% in assay [3]. For the same compound, the values for the IC50 in assay [2] and in assay [4] were 0.8 µM and 5 µM, respectively.

For the compound `COc1cc(C)c2c(c1C)CC(C(C)C(=O)NCc1ccco1)CC2` (stereo unspecified), the residual activity came out at 41% in assay [1] and 47% in assay [3]. Further, the IC50 is 0.9 µM in assay [2] and more than 10 µM in assay [4].

`Cc1cc(OCCN2CCOCC2)c(C)c2c1CCC(C(C)C(=O)Nc1nccs1)C2` (stereo unspecified): the residual activity in assay [1] was found to be 62%; in assay [3], 74%.

For `COCCOc1cc(C)c2c(c1C)CC(C(C)C(=O)NC1CCCC1)CC2` (stereo unspecified), the figures for the residual activity in assay [1] and in assay [3] were 56% and 67%, respectively. For the same compound, the IC50 in assay [2] and in assay [4] was more than 10 µM each time.

In the case of `CCCOc1cc(C)c2c(c1C)CC(C(C)C(=O)NCc1cccs1)CC2` (stereo unspecified), the IC50 in assay [2] turned out to be 3 µM; in assay [4] it was 8 µM.

`CCCOc1cc(C)c2c(c1C)CC(C(C)C(=O)Nc1ccccn1)CC2` (stereo unspecified): the IC50 came to 6 µM in assay [2] and 0.9 µM in assay [4].

Regarding `CC1C(=O)OC2C1CCC1(C)Cc3sc(NC(=O)c4ccc5c(c4)OCO5)nc3C(C)C21` (stereo unspecified), the residual activity in assay [1] was 96%; in assay [3], 67%. The IC50 in assay [2] is more than 10 µM; in assay [4], 2 µM.

As for `Cc1cc(OCCN(C)C)c(C)c2c1CCC(C(C)C(=O)Nc1nccs1)C2` (stereo unspecified), the residual activity in assay [1] was 65%; in assay [3] it was 55%. The IC50 in assay [2] was 1 µM; in assay [4], more than 10 µM.
